CHRM1 agonist = human M1 muscarinic receptor agonists, primary screen, Fluo-8 calcium fluorescence, CHO-K1 cells, HTS. Muscarinic acetylcholine receptor M1 (Homo sapiens), P11229. CHO-K1 hM1, agonist mode; 0% DMSO, 100% acetylcholine EC100. activation, % at 3 µM. 360,000 compounds, 0.33% hits;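 active = activation above the run's mean compound activation plus 3 SD, cut at about 16% in these data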;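 note: peak over basal fluorescence ratio within a 140 s kinetic read after compound addition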
TAAR1 agonist = human TAAR1 agonists, primary screen, Fluo-8 calcium fluorescence, CHO RD-HGA16 cells | AID 624467, 2012 | 360,000 compounds, 0.99% hits | vehicle wells 0%, saturating PEA agonist 100% | activation, % at 3 µM;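 active = activation above the mean activation of all test compounds in the run plus 3 SD, cut at about 38% in these data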
Target sequence (Q96RJ0 whole entry, looked up): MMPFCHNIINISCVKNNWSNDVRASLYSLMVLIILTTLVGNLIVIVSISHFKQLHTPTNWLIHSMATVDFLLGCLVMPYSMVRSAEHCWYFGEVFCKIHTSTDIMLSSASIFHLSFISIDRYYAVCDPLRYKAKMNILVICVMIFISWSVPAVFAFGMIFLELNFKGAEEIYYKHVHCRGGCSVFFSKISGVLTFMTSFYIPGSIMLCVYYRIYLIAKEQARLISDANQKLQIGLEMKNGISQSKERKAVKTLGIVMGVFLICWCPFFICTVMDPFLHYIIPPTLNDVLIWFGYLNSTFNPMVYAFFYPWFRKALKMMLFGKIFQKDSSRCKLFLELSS
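Test system: RD-HGA16 (CHO) cells co-expressing Gα16 and hTAAR1 / Benchmarks: DMSO vehicle as 0%, PEA at EC100 as 100% / Repeats: no replicates (n 1) / Measure: % activation from peak over basal fluorescence ratio, DMSO-to-PEA scaled / Timing: 17-24 h plating, Fluo-8 75 min 37 °C, 30 min RT / Technique: kinetic Fluo-8 calcium fluorescence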
TAAR1 antagonist = human TAAR1 antagonists, primary screen, Fluo-8 calcium fluorescence, CHO RD-HGA16 cells. Trace amine-associated receptor 1 (Homo sapiens), Q96RJ0. antagonist. inhibition, % at 3 µM. 360,000 compounds, 1.5% hits;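 active = inhibition above a per-plate cutoff, the mean inhibition of test compounds on that plate plus 3 SD, cut at about 49% in these data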
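Test system: CHO RD-HGA16 cells bearing hTAAR1 | Reagent: β-PEA, EC80 | Compound dosing: 3 µM, single point | Schedule: Dye loading 75 min at 37 °C, then 30 min room temperature | Signal: Calcium fluorescence with Fluo-8 | Evaluation: Percent inhibition of PEA-evoked calcium signal, max/basal emission ratio | Control set: DMSO-only wells and EC80 β-PEA-stimulated wells | Repeats: Singlicate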
CHRM1 PAM = human M1 muscarinic receptor positive allosteric modulators, primary screen, CHO-K1 cells, Fluo-8 calcium fluorescence, 1536-well; Muscarinic acetylcholine receptor M1 (Homo sapiens), P11229; CHO-K1 hM1, ACh EC20; 0% = ACh EC20, 100% = maximal ACh; activation, % at 3 µM; 360,000 compounds, 0.088% hits; in the data active = activation above about 19%, passing the limit was not always enough
m5-HT2A agonist = mouse Htr2a agonists via beta-arrestin recruitment, primary screen, cell-based, luminescence | 5-hydroxytryptamine receptor 2A (Mus musculus), P35363 | activation, % at 7.6 µM | CHO-K1 mHTR2A beta-arrestin complementation; percent of 30 µM serotonin response | 360,000 compounds, 0.66% hits;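 active = activation above a run cutoff, the mean activation of all tested compounds plus 3 SD, cut at about 14% in these data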
M1 antag = human M1 muscarinic receptor antagonists, primary screen, CHO-K1 cells, Fluo-8 calcium fluorescence, 1536-well. CHO-K1 hM1, ACh EC80 antagonist. inhibition, % at 3 µM. 360,000 compounds, 1.3% hits. Muscarinic acetylcholine receptor M1 (Homo sapiens), P11229;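 active = percent inhibition above its own plate's cutoff, namely the mean of that plate's compound wells plus 3 SD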;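 note: peak over basal fluorescence ratio during 140 s after agonist addition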
nonsel antag count = nonselective antagonists in TAAR1 counter-screen cells, counter-screen for hTAAR1 antagonist project, cell-based, fluorescence, calcium | 2,400 compounds, 77% hits | counterscreen cell line, antagonist mode | AID 651780, 2012 | inhibition, % at 3 µM | shares compounds with TAAR1 antagonist; in the data active = inhibition above about 22%;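 note: CHO-Ga16 host cells stimulated with ATP at an EC80 level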
TAAR1 antag conf = human TAAR1 antagonists, retest of hits, confirmation, cell-based, fluorescence; shares compounds with TAAR1 antagonist; TAAR1-expressing cells, fluorescence antagonist read-out; inhibition, % at 3 µM; 2,400 compounds, 40% hits; AID 651785, 2012; in the data active = inhibition above about 49%;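 note: CHO-Ga16 host cells challenged with agonist PEA near its EC80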
Ga16 ag counter = calcium activation in Ga16-expressing cells, counter-screen for TAAR1 antagonist project, cell-based, fluorescence; 2,400 compounds, 18% hits; agonist counterscreen; shares compounds with TAAR1 antagonist; activation, % at 3 µM; in the data active = activation above about 12%
TAAR1 ag count = TAAR1 activation by candidate antagonists – cell-based, fluorescence, counter-screen for TAAR1 antagonist project. shares compounds with TAAR1 antagonist. hTAAR1 cell line, agonist mode. activation, % at 3 µM. 2,400 compounds, 2% hits. AID 651955, 2012; in the data active = activation above about 37%;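 note: CHO cells stably expressing TAAR1 with calcium dye readout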
Hits are given with their value; n = inactive; x = not tested or not shown. Shown are actives, neighbours in structure and some others; about 3.9% of the full set was active somewhere.

SMILES | CHRM1 agonist | TAAR1 agonist | TAAR1 antagonist | CHRM1 PAM | m5-HT2A agonist | M1 antag | nonsel antag count | TAAR1 antag conf | Ga16 ag counter | TAAR1 ag count
CCC(CC)NC(=O)C1CC(=O)N(CCc2ccc(F)cc2)C1 (configuration not stated) | n | n | n | n | n | n | x | x | x | x
Cc1cc(C)c(OCC(O)CN2CCN(C(=O)c3ccccc3)CC2)c(C)c1 (configuration not stated) | n | n | n | n | n | n | x | x | x | x
O=C(Nc1ccc(S(=O)(=O)N2CCCCC2)cc1)c1ccccc1Cl | n | n | n | n | n | n | x | x | x | x
COc1cccc(C2C([N+](=O)[O-])=C(N)Oc3cc(C)oc(=O)c32)c1 (configuration not stated) | n | n | n | n | n | n | x | x | x | x
CC(Sc1ncn[nH]1)C(=O)Nc1ccc(Cl)cn1 (configuration not stated) | n | n | n | n | n | n | x | x | x | x
CCN1CCN(c2ccc(S(=O)(=O)N3CCOCC3)cc2NC(=O)C(C)Oc2ccc(Cl)cc2)CC1 (configuration not stated) | n | n | n | n | n | n | x | x | x | x
OCCOCCNc1ncnc2nc[nH]c12 | n | n | n | n | n | n | x | x | x | x
COc1ccc(S(=O)(=O)Nc2ncccn2)cc1 | n | n | 104.7 | n | n | n | n | n | n | n
Cc1ccccc1S(=O)(=O)Oc1ccc2ccc(O)cc2c1 | n | n | 66 | n | n | n | 30 | n | n | n
CC(C)(C)c1ccc(CC(=O)N2CCC2(C)C(=O)Nc2ccc3[nH]ncc3c2)cc1 (configuration not stated) | n | n | n | n | n | n | x | x | x | x
COC(=O)c1cccc(NC(=O)COc2cccc([N+](=O)[O-])c2)c1 | n | n | n | n | n | n | x | x | x | x
COc1ccc(N(CC(=O)NCCSc2ccccn2)S(=O)(=O)c2ccccc2)c(OC)c1 | n | n | 50 | n | n | n | 27 | n | n | n
COc1ccccc1N1CCN(C(=O)CCCCCn2c(=O)[nH]c3ccsc3c2=O)CC1 | n | n | 56.4 | n | n | n | 27.9 | n | n | n
COc1ccc(C2C(C(=O)N3CCN(c4ccccn4)CC3)CC(=O)N2c2ccc(OC)cc2)cc1 (configuration not stated) | n | n | 57 | n | n | n | 26 | n | 13 | n
O=C(OCc1cn([C@@H]2CN(C(=O)C3CCCCC3)[C@@H](c3ccc(Cl)cc3)C[C@H]2O)nn1)c1ccccc1 | n | n | n | n | n | n | x | x | x | x
COc1ccc(CCNC(=O)C(=O)NCC2CCCN2S(=O)(=O)c2ccc(OC)cc2)cc1 (configuration not stated) | n | n | 74 | n | n | 27 | 29 | 57 | 14 | n
CCOc1ccc(NC(=O)C2CCN(S(C)(=O)=O)CC2)cc1 | n | n | n | n | n | n | x | x | x | x
CN(CC(=O)Nc1ccccc1Br)C(=O)c1cc(Cl)nc2ccccc12 | n | n | n | n | n | n | x | x | x | x
O=C(CSc1nc(-c2ccccc2)nc2ccc(F)cc12)Nc1cccc(C(=O)O)c1 | n | n | 62.7 | n | n | n | 31.1 | 48.8 | n | n
CSc1cccc(NC(=O)N2CCc3ccc(NC(=O)c4ccccn4)cc3C2)c1 | n | n | 62 | n | n | n | 40 | n | n | n
COC(=O)C1=C(C)N(Cc2ccc(C(F)(F)F)cc2)C(=NCc2ccccc2)NC1c1ccccc1 (configuration not stated) | x | n | 50.8 | x | x | x | 35.8 | n | 17.6 | n
COc1ccc(NC(=O)CSc2nc3nc(C)cc(C)n3n2)cc1 | n | n | n | n | n | n | x | x | x | x
Cc1ccc(Oc2c(F)c(F)nc(N3CCCC3)c2F)cc1 | n | n | n | n | n | n | x | x | x | x
Cc1ccc(OCC(=O)Nc2sc3c(c2C#N)CCC3)cc1C | n | n | n | n | n | n | x | x | x | x
CC(C)OCCCNC(=O)C1CCN(S(=O)(=O)c2ccc3nc4c(c(C(=O)O)c3c2)CCCCC4)CC1 | n | n | n | n | n | n | x | x | x | x
SMILES | CHRM1 agonist | TAAR1 agonist | TAAR1 antagonist | CHRM1 PAM | m5-HT2A agonist | M1 antag | nonsel antag count | TAAR1 antag conf | Ga16 ag counter | TAAR1 ag count
COCC(=O)Nc1nc2ccccc2s1 | n | n | n | n | n | n | x | x | x | x
Cc1ccc(S(=O)(=O)N2CCOCC2)cc1C(=O)NCCN1C(=O)S/C(=C\c2ccccc2Cl)C1=O | n | n | 67 | n | n | n | 37 | 52 | 14 | n
COc1ccc(C(=O)Nc2cccc(NC(=O)c3cccs3)c2)cc1OC | n | n | 62 | n | n | n | 26 | n | n | n
COc1ccc(OCC(=O)Nc2cc(S(=O)(=O)N3CCCCC3)ccc2OC)cc1 | n | n | n | n | n | n | x | x | x | x
COc1ccc(COC(=O)N/N=C(\C)CC(=O)Nc2ccc(Cl)cn2)cc1 | n | n | n | n | n | n | x | x | x | x
Cc1cc(C)cc(C(=O)Nc2ccc(N3CCN(C(=O)c4ccco4)CC3)cc2)c1 | n | n | n | n | n | n | x | x | x | x
CCN(CC(=O)Nc1ccccc1OC)CC(=O)Nc1c(Cl)ccc(C)c1Cl | n | n | 58 | n | n | n | 22 | n | n | n
CSc1ccc(CCNC(=O)c2nn(C)c3c2CS(=O)(=O)c2ccccc2-3)cc1 | n | n | 61.1 | n | n | n | 33.6 | 49.9 | n | n
COc1ccc(NC(=O)Cc2csc(NC(=O)Nc3ccccc3OC)n2)c(OC)c1 | n | n | 69 | n | n | n | n | n | n | n

Assay outcomes as filed in PubChem BioAssay.
